Shown are actives, neighbours in structure and some others; about 2.3% of the full set was active somewhere.
T cell HTS – T cell immune modulators affecting CD8 T cell-vesicle binding. 2C CD8+ T cell-vesicle binding, flow cytometry; stronger effect = lower value. response (vesicle binding), % at 7 µM. hit rate 0.068% among 330,000. AID 2052;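 active = response, share of CD8 T cells binding vesicles, and their 90th percentile fluorescence all below set limits, cut at about 80% in these data, passing the limit was not always enough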;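 note: values below 100% mean blocked vesicle binding to the CD8+ T cells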
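Material: murine 2C transgenic CD8+ T lymphocytes / Also added: QL9-peptide-loaded Drosophila micro-vesicles bearing Ld, ICAM-1 and B7-1 / Schedule: binding step 1.5 h, 37 °C, antibody labelling 20 min, ice / Signal: flow cytometry, PE anti-B7-1 (FL2) versus Alexa647 anti-CD8 (FL8), PFA-fixed / Evaluation: percent CD8+ FL2 mean versus row control / Benchmarks: naked versus QL9-loaded vesicles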
GPR7 antag – blocks human GPR7 receptor signaling; GPR7-expressing cells, fluorescence antagonist assay; AID 1861; inhibition, % at 4.4 µM; hit rate 1.1% among 290,000; in the data active = inhibition above about 16%, passing the limit was not always enough;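 note: cells stimulated with the agonist NPW; 0% = agonist with vehicle and 100% = vehicle without agonist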
pCIP destab – compounds decreasing mouse p/CIP protein stability; hit rate 0.01% among 290,000; decrease of EGFP signal, % at 10 µM; AID 1984; F442A p/CIP-EGFP cells, EGFP fluorescence, 16 h;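 active = EGFP signal decrease of at least 30% at 10 µM or well 3 SD below plate mean, unless failing retest; inactive = the rest, including hits failing retest or dose response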
Target sequence (Q05BA5 1-1403): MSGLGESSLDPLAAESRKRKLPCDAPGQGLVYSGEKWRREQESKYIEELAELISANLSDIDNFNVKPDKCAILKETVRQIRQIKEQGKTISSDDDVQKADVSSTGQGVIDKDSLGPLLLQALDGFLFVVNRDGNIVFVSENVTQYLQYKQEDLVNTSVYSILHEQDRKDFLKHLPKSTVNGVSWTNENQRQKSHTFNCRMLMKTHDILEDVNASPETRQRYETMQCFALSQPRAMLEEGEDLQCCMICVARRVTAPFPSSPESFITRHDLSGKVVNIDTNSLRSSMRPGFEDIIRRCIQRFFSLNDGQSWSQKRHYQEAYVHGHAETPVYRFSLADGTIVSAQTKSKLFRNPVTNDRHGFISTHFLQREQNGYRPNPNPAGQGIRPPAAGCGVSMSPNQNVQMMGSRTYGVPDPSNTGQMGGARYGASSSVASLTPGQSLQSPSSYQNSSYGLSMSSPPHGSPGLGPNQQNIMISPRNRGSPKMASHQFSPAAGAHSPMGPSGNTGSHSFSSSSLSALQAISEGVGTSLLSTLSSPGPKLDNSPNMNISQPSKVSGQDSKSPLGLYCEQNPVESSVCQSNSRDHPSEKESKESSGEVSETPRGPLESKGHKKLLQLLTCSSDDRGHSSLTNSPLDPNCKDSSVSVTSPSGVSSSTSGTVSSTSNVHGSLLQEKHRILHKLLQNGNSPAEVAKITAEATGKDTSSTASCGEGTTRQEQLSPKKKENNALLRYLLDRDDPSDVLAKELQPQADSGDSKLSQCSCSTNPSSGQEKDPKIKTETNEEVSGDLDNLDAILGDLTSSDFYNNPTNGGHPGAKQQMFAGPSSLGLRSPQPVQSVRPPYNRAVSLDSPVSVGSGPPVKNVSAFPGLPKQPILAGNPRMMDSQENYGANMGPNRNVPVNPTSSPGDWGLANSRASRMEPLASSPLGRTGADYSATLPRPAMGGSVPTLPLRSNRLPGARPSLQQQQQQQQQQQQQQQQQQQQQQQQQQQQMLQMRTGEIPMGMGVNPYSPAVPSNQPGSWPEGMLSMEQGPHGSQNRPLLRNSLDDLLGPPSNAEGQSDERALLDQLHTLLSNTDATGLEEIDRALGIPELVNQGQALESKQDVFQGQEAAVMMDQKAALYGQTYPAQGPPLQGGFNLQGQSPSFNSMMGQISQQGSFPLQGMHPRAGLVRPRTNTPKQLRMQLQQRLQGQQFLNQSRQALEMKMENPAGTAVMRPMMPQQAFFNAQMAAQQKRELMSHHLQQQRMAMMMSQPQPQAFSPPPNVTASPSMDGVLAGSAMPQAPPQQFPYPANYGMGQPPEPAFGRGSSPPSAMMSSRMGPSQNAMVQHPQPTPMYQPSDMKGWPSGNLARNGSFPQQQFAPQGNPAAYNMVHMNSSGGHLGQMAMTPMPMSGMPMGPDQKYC
CHT inh – human CHT choline transport inhibition | Q9GZV3 | CHT-expressing cells, membrane potential dye, choline response; stronger effect = lower value | B-score at 10 µM | hit rate 0.86% among 310,000 | AID 488975;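 active = B-score over 3 SD under the library average, and starting fluorescence ratio not unusually high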;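 note: choline stimulus applied at its EC90 after an EC20 pre-addition; B-score computed on integrated fluorescence ratio after choline addition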
CHT PAM – human CHT allosteric activation | Q9GZV3 | CHT-expressing cells, membrane potential dye, choline EC20; stronger effect = higher value; LV-AA mutant CHT in HEK293 cells | B-score at 10 µM | hit rate 0.49% among 310,000;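 active = initial fluorescence not abnormally high and integrated response B-score, plate-corrected, over 3 SD above library mean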
DSG3 Ab inh – blocks pemphigus antibody binding to human desmoglein-3. hit rate 0.48% among 310,000. DSG3-coupled beads, scFv-anti-DSG3-GFP binding, flow cytometry; stronger effect = lower value. binding (percent of control), % at 10 µM;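 active = binding more than 3 SD below its plate's average and above zero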
* marks the source's active call; other numbers are inactive results; i = inactive; / = no result given.

SMILES	T cell HTS	GPR7 antag	pCIP destab	CHT inh	CHT PAM	DSG3 Ab inh
CCOC(=O)c1c(-c2ccccc2)c[nH]c1C	/	/	/	/	/	70*
O=C(/C=C/c1ccc(Br)cc1)c1ccc(NC(=O)c2ccco2)cc1	112	8	-1	i	i	108
O=[N+]([O-])c1ccc(S(=O)(=O)Nc2ccncc2)cc1	248	-13	0	i	i	118
COc1ccc(CNC(=O)COC(=O)c2c(NC(C)=O)sc(C)c2C)cc1OC	/	/	/	/	/	97
O=C(C[C@H]1C(=O)N(CCc2ccccc2)C[C@@H]1c1ccccc1)Nc1ccccc1	/	/	/	/	/	107
CC(=O)OC1C(=O)N(Cc2ccccc2)C1c1ccc(C)cc1 (centres undefined)	/	/	/	/	/	110
OC1(c2ccccc2)CC(c2ccccc2)c2ccccc2O1 (centres undefined)	/	/	/	/	/	49*
Cn1c(=O)c2c(nc(OC3CCCCCC3)n2C)n(C)c1=O	/	/	/	/	/	99
Cc1ccccc1C(=O)NNC(=S)NC(=O)c1cccs1	174	4	2	i	i	79*
Nn1c(SCC(=O)Nc2ccc3c(c2)OCCO3)nnc1C(F)(F)F	237	14*	10	i	i	105
CCCOc1ccc(-c2nnn(CC(=O)N3CCCCC3)n2)cc1	268	-16	-13	i	i	88*
O=C1N=C2N(CCN3CCCCC3)c3ccccc3N2/C1=C\c1ccc([N+](=O)[O-])s1	/	/	/	/	/	110
Cc1cccc(NC(=O)CSc2ncnc3nc[nH]c23)c1C	384	6	-8	i	i	37*
CCc1ccc2nc(N(CCN(C)C)C(=O)/C=C/c3cccs3)sc2c1	372	21	1	i	i	106
CCc1ccc(Nc2n[n+](-c3ccccc3)c(-c3ccc(C(=O)O)cc3)s2)cc1	816	1	-12	i	i	98
COC(=O)c1cc(OC)c(OC)cc1NC(=O)CCN1C(=O)C2CCCCC2C1=O (centres undefined)	/	/	/	/	/	102
CSc1ncnc2c1ncn2CCCNCc1ccc2c(c1)OCO2	/	/	/	/	/	108
COc1ccc(/C=C/C(=O)OCC(=O)N2c3ccccc3CC2C)c(OC)c1 (centres undefined)	/	/	/	/	/	93
Cc1ccc2c(c1)c1c(n2CC(O)Cn2ccnc2C)C(=O)CCC1 (centres undefined)	184	3	-12	i	i	100
Cc1ccc(N(CC(=O)NCCc2ccc(F)cc2)S(=O)(=O)c2ccc(Cl)c([N+](=O)[O-])c2)c(C)c1	267	48*	-9	i	i	96
COCCN(C(=O)CSc1nnc(-c2ccc(F)cc2)n1N)c1c(N)n(CC(C)C)c(=O)[nH]c1=O	/	/	/	/	/	93
CCN1/C(=C/c2ccc3cc(C)ccc3[n+]2C)Sc2ccc3sccc3c21	/	12	-129	/	/	3.0*
Cn1cnnc1SCc1cccc(Br)c1	558	8	-33	i	i	41*
CCOc1cccc(C=NNc2ccc(S(=O)(=O)Nc3ccccc3C(=O)O)cc2[N+](=O)[O-])c1O	607	/	/	/	/	118
COc1ccccc1N1CCN(C(c2ccc(C)cc2)c2nnnn2C(C)C)CC1 (centres undefined)	356	17	-5	i	i	104
SMILES	T cell HTS	GPR7 antag	pCIP destab	CHT inh	CHT PAM	DSG3 Ab inh
Cc1ccc(-c2nc3cnccn3c2Nc2ccc3c(c2)OCO3)cc1	401	-3	-15	i	i	105
O=C(NCCc1cn2ccccc2n1)C1CCCCC1	616	19*	-4	i	i	107
Cc1nn(-c2ccccc2)c(C)c1-c1cc(C(=O)N/N=C/c2ccc(O)cc2)[nH]n1	344	-4	-8	i	i	58*
O=[N+]([O-])c1ccc(OCc2cnc(Cl)s2)c([N+](=O)[O-])c1	258	0	3	i	i	87*
O=Nc1ccc(NO)c2ccccc12	/	/	/	/	/	108
CC(C)c1ccc(-n2c(-c3ccccc3)c[n+]3c2CCc2ccccc2-3)cc1	/	68*	-31	/	/	100
C[C@H](CO)N1C[C@H](C)[C@@H](CN(C)C(=O)c2cccnc2)Oc2ncc(Br)cc2C1=O	/	/	/	/	/	98
Cc1nn(-c2ccccc2)c(C)c1/C=N/NC(=O)c1cc(-c2ccc(Br)s2)[nH]n1	631	-12	-3	i	i	84*
Cc1cc2c(cc1S(=O)(=O)NCCc1ccccc1)NC(=O)CO2	20*	/	/	i	i	99
CN(C)CCCn1c2c3ccccc3ccc2c2oc(=O)c3ccccc3c21	/	/	/	/	/	70*
O=C(NCCCc1ccccc1)c1cnc2n(c1=O)CCS2	431	-8	8	i	i	100
O=[N+]([O-])c1ccccc1C=CC=NN=Cc1ccccc1O	/	/	/	/	/	-3.9*
COc1c(/C=C2\SC(=Nc3ccccc3Cl)NC2=O)cccc1[N+](=O)[O-]	225	-19	-23	i	i	109
CC1CC(C)CN(CCOc2ccccc2-c2ccccc2)C1 (centres undefined)	242	25*	-6	i	i	127
COc1cccc(CNC(=O)COC(=O)c2ccc(-c3ccc(O)cc3)cc2)c1	/	/	/	/	/	96
C[C@H](NC(=O)c1nc[nH]c1C(=O)NC1CCNCC1)C(=O)OCc1ccccc1	307	/	/	/	/	/
COc1nc(N=C(N)N)nc2ccc(C)cc12	i	8	-9	i	7.4*	/
Cc1oc(-c2cc(F)ccc2F)nc1CN1CCN(c2ncnc3ccccc23)CC1	580	0	-4	i	i	105
NS(=O)(=O)c1ccc(NC(=O)Nc2ccccc2)cc1	408	7	5	i	i	107
COc1cccc(/C=C2\SC(=O)N(CCC(=O)NNC(=O)c3ccccc3Cl)C2=O)c1	10*	-10	-2	i	i	87
Cn1c(=O)c(NCCc2ccccc2)c2c3c(cccc31)C(=O)c1ccccc1-2	646	64*	-334	i	i	204
Cn1c(O)c(N=NC(=O)CNC(=O)c2ccccc2)c2ccccc21	175	-11	-23	i	i	-36*
CCCCN(CC)S(=O)(=O)c1ccc(C(=O)N(CCCN(C)C)c2nc3cc(C)cc(C)c3s2)cc1	92	23*	-4	i	i	89
ClC(Cl)(c1nnnn1-c1ccccc1)c1nnnn1-c1ccccc1	185	1	0	i	i	77*
Cn1c(=NC(=O)c2ccccc2[N+](=O)[O-])sc2cc(S(C)(=O)=O)ccc21	205	-8	8	i	i	86*

From PubChem BioAssay
